# Compounds with a hit are over-represented: about 1.6% of the library has one in this group of screens.
# PAD4 FP inh: blocks human protein arginine deiminase 4; Q9UM07; recombinant PAD4, RCA probe fluorescence polarization; inhibition, % at 6.36 µM; 0.41% of 330,000 active; AID 485272;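 active = percent inhibition above a cutoff equal to the mean of all tested compounds plus 3 SD, cut at about 15% in these data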;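 also: 0% = PAD4 with RCA probe and DMSO and 100% = probe without PAD4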
# GASC-1 inh: inhibitors of human GASC-1 (JMJD2C) demethylase. inhibition, % at 2.35 µM. Q9H3R0. AID 2099. 0.069% of 330,000 active. GST-JMJD2C(1-420) H3K9me3 demethylation, DELFIA europium;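 active = more than half of a compound's replicate wells show inhibition beyond 50%, single wells judged on their own value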;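 also: signal counts dimethyl H3K9 product captured on neutravidin plate; 0% = median of DMSO wells and 100% = 0.3 times that DMSO median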
# Target sequence (Q9H3R0 1-420 limits assumed): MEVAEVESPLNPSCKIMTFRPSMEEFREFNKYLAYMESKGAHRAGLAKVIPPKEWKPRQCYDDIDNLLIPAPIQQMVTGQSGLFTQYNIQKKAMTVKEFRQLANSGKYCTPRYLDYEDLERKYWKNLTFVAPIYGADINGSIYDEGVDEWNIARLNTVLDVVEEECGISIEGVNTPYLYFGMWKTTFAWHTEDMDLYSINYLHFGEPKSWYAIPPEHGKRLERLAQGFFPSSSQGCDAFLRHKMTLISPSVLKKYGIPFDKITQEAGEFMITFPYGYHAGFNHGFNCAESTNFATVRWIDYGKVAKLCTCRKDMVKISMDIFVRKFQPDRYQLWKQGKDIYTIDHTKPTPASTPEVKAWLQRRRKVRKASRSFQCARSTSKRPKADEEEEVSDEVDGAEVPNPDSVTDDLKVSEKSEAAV
# TDP2 inh: TDP2 (human) inhibition, absorbance primary screen | 0.34% of 370,000 active | recombinant TDP2, T5PNP hydrolysis, p-nitrophenol absorbance 415 nm | inhibition, % at 12.8 µM | AID 720702;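 active = inhibition above the mean of all tested compounds plus 3 SD, set per campaign, cut at about 25% in these data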;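 also: 0% = DMSO with enzyme and 100% = buffer with substrate but no TDP2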
#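 Evaluation: % inhibition relative to enzyme-containing and enzyme-free wells. Material: recombinant human TDP2. Benchmarks: enzyme-free and DMSO wells. Timing: enzyme reaction with compound for 2 h at 37 °C. Compound dosing: 12.8 µM only. Measured by: p-Nitrophenol epi absorbance. Reagent: T5PNP substrate at 5 mM, a TopII-DNA adduct mimic. Replication: single well per compound.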
# GSTO1 inh: blocks human GSTO1 in RBBP9 counter-screen | P78417 | recombinant GSTO1, activity-based probe fluorescence polarization | inhibition, % at 5.96 µM | 1.1% of 300,000 active;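 active = inhibition above the campaign mean inhibition plus 3 SD, cut at about 35% in these data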;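 also: 0% = GSTO1-1 with DMSO and 100% = wells lacking GSTO1-1 enzyme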
# Target sequence (P78417 whole entry, looked up): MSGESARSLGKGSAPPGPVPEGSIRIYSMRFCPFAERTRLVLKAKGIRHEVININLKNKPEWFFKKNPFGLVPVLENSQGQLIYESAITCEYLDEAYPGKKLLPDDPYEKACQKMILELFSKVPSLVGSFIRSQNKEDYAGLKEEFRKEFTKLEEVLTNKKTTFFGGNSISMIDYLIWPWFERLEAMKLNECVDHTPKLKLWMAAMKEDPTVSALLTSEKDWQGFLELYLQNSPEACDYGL
# Apaf-1 inh: blocks human Apaf-1 apoptosome activity | O14727 | reconstituted apoptosome caspase-3 activity, DEVD-Rh110 fluorescence | inhibition, % at 20 µM | 0.71% of 330,000 active | AID 489030; active = inhibition of at least 40% at 20 µM;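 also: plate controls were DMSO wells for no effect and DEVD-CHO caspase inhibitor wells for full effect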
#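 Material: reconstituted apoptosome with Apaf-1, cytochrome c, caspase-9, procaspase-3, dATP / Buffer or medium: pH 7.5 Hepes buffer with CHAPS, BSA, DTT / Also added: cytochrome c with DEVD-Rh110 / Schedule: compound with Apaf-1, dATP, procaspase-3 30 min, then 50 min reaction, room temperature / Technique: rhodamine 110 fluorescence at Ex 480/Em 540 nm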
# UBC9 SUMO inh: SUMOylation inhibition | P63279 | HTRF SUMOylation assay, SAE1/SAE2 + UBC9, in vitro | inhibition, % at 35 µM | 0.36% of 290,000 active | AID 2006; in the data active = inhibition above about 50%, passing the limit was not always enough
# An asterisk follows results filed as active; nt = not tested or not shown.
SMILES,PAD4 FP inh,GASC-1 inh,TDP2 inh,GSTO1 inh,Apaf-1 inh,UBC9 SUMO inh
Cc1ccc(-c2cnn(-c3ccccc3)c2N)cc1,-6,-2,-6,-8,10,6
N#CCCN(C(=O)CCl)c1cccc(Cl)c1,3,-4,0,87*,-7,9
O=C(Nc1ccc2nc(-c3ccco3)c(-c3ccco3)nc2c1)N1CCCCCC1,-12,0,nt,60*,57*,58*
Cc1ccc(N(CC2CO2)S(=O)(=O)c2ccc(C)cc2)cc1 (stereo not drawn),1,39,-2,74*,-3,5
COc1cc2c3nnc(-c4ccc(F)cc4)c-3cn(Cc3cccc(C)c3)c2cc1OC,-6,1,-5,0,53*,32
COc1ccc(CCN(Cc2cccs2)S(=O)(=O)c2ccc(C)c(C)c2)cc1OC,nt,nt,4,nt,nt,nt
Cc1c(C#N)c(NC(=O)CCl)n(Cc2cccs2)c1C,4,21,5,87*,6,7
O=C(NC1CCCCN(Cc2cccc(Cl)c2)C1=O)c1cccc(C(F)(F)F)c1 (stereo not drawn),nt,nt,3,nt,nt,nt
NC(=S)N=Nc1c(O)[nH]c2c(Br)cc(Br)cc12,1,-17,-6,39*,20,11
CCOC(=O)C1Nc2ccc(C(=O)O)cc2C2C=CCC12 (stereo not drawn),-16,-4,20,27,-6,25
C(=N\NC1=Nc2cccc3cccc1c23)/c1ccccc1,-12,-5,-1,1,25,-18
Cc1ccc(-c2c3c(nc4sc(C(N)=O)c(N)c24)CCCC3)o1,-5,-1,-2,3,11,22
O=C(N[C@@H]1C[C@@H]2O[C@@H](CO)CC[C@@H]2O[C@@H]1CCc1ccc(-c2ccccc2)cc1)c1cnccn1,nt,nt,-11,nt,nt,nt
CCN(CC)C(=O)[C@H]1C[C@H](CC(=O)NCCCN(C)C)C(=O)N2CCc3c([nH]c4ccc(Cl)cc34)[C@]12C,0,nt,-4,nt,26,nt
COC(=O)c1ccc(-c2nc3ccccc3o2)cc1,nt,nt,nt,nt,nt,8
C#CCOCCOCCOCCNc1nc(N2CCN(C(=O)CCCCCCCCCCNC(=O)Cn3cc(CCCCCN)nn3)CC2)nc(N2CCN(C(=O)CCCCCCCCCCNC(=O)[C@@H](CCC(=O)O)n3cc(CCCCCN)nn3)CC2)n1,-1,nt,nt,6,59*,nt
Nc1nnc(SC2CC(=O)N(c3ccccc3)C2=O)s1 (stereo not drawn),1,57*,8,5,4,3
CCC(=O)Nc1c(C#N)c2nc3ccccc3nc2n1-c1ccccc1C,0,-11,3,24,36,-6
COc1ccc(Br)cc1C(=O)N/N=C/c1ccc2c(c1)n(C)c(=O)n2C,4,3,-5,2,-2,40
CC(C)(C)c1ccc(NS(=O)(=O)c2ccc(N)cc2)cc1,-3,-1,7,36*,11,-1
Cc1ccsc1C(=O)OCc1nc2ccsc2c(=O)[nH]1,2,4,-6,0,-14,nt
COc1ccc(-n2cc(CNCCc3cscn3)c(-c3ccccc3Cl)n2)cc1,4,51*,-8,0,13,18
COC(=O)C1=C(C(=O)OC)[C@@]2([C@@H](Cc3ccc(C)cc3)Nc3ccccc3)C=C[C@@H]1O2,nt,nt,7,nt,nt,nt
COC(=O)c1ccccc1NC(=O)c1ccccc1OC,-4,-32,15,-2,2,27
CN(CCc1ccccn1)C(=O)c1cc2ccccn2n1,nt,nt,-3,nt,nt,nt
SMILES,PAD4 FP inh,GASC-1 inh,TDP2 inh,GSTO1 inh,Apaf-1 inh,UBC9 SUMO inh
COc1ccc(CCn2c(NN=C(C)C)nc3c2c(=O)[nH]c(=O)n3C)cc1,-3,2,-2,46*,-3,15
COC(=O)c1cc(-c2ccc(C(C)(C)C)cc2)c(=O)n2c1CCC2,nt,nt,-6,nt,nt,nt
O=C(Nc1ccccc1)Nn1cnnc1,nt,7,6,nt,nt,20
O=C1CC(=O)N(Cc2ccco2)C(=S)N1,-19,1,nt,-48,7,83*
O=S1(=O)c2ccc(Br)cc2OC[C@@H](c2ccccc2)N1Cc1cn(CCC2OCCO2)nn1,nt,nt,-4,nt,nt,nt
COC(=O)[C@]12C[C@H](CC(=O)N3CCOCC3)C(=O)N(Cc3ccco3)C1=C[C@H](COCc1ccccc1)O[C@@H]2C,nt,nt,-6,nt,nt,nt
COc1ccc(C2/C=C\CN(C(=O)Nc3ccccc3)CC(=O)N2Cc2ccc(F)cc2)cc1 (stereo not drawn),2,-3,-1,36*,8,-16
CCC(=O)N1CCc2cc(Br)cc(S(=O)(=O)CC(=O)OC)c21,0,99*,nt,11,0,35
Cc1ccc(S(=O)(=O)c2c(N)n(CCCN(C)C)c3nc4ccccc4nc23)cc1,1,7,-1,-8,12,27
Cc1ccc(/C=N/Nc2cc(C)nc(N3CCOCC3)n2)cc1,1,-6,-6,-6,5,10
COc1ccc(CNC(=O)c2ccc(-c3ccccc3)cc2)cc1,-3,8,5,-1,-6,3
CC1(C)CC(=O)C=C(Nc2ccccc2NC(=O)c2cccc(F)c2F)C1,nt,nt,2,nt,nt,nt
Cc1cc2oc(C(=O)NCCc3ccc(S(N)(=O)=O)cc3)cc(=O)c2cc1C,1,2,-1,-10,-1,12
Cc1nc2ccccc2n1/N=C/c1ccc([N+](=O)[O-])s1,-15,3,12,47*,1,11
COc1ccc(N2CSC3=C(C#N)C(c4cc(OC)c(OC)cc4OC)CC(=O)N3C2)c(OC)c1 (stereo not drawn),-9,2,-7,39*,34,18
Cc1ccc(NC(=O)/C=C/c2cccs2)c([N+](=O)[O-])c1,1,56*,-5,-7,4,-4
CCOC(=O)c1ccc(Nc2nc(N)c3cc(OC)c(OC)cc3n2)cc1,-3,0,nt,-1,54*,-7
Clc1ccc2[nH]c3c(c2c1)CCc1cn[nH]c1-3,-2,-2,5,4,19,-3
C=CCN(C(=O)[C@@H](C1CC1)[C@@H](O)c1ccc2ccccc2c1)c1ccccc1,nt,nt,-8,nt,nt,nt
CS(=O)(=O)c1ccc(C(=O)NCCN2C(=O)S/C(=C\c3cccnc3)C2=O)cc1[N+](=O)[O-],0,17,0,11,4,39
C#CCOCCOCCOCCNc1nc(N2CCN(C(=O)CCCCCCCCCCNC(=O)Cn3cc(CCCCCN)nn3)CC2)nc(N2CCN(C(=O)CCCCCCCCCCNC(=O)[C@@H](CCSC)n3cc(CCO)nn3)CC2)n1,0,nt,nt,-7,72*,nt

# Source: PubChem BioAssay
